Assay [1] in a line: Displacement of [3H]batrachotoxinin from sodium channel site 2 at 10 uM relative to veratridine. (In general: Loss of bound radioactivity is the signal in a displacement assay; it reports binding, not function.)
The nature of assay [2]: Neuroprotective effect against NMDA-induced toxicity in Sprague-Dawley rat mixed cortical neurons assessed as LDH release at 10 uM co-treated with NMDA. The class given is functional, Cortical neurone. Put shortly:
(§1)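 Mixed cortical cultures from E16 Sprague–Dawley rat neocortex, grown in Neurobasal with 5% FBS and used at 12 days in vitro. Compound added 20 min (co-treatment) or 24 h (pre-treatment) before NMDA (60 µM). MK-801 10 µM served as positive control. After 24 h, LDH release was read and normalized to the NMDA-released level. Technical replicates per sample were combined across independent experiments.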
(Release of lactate dehydrogenase indicates damage to the cell membrane.)

Assay [3] can be described thus: Neuroprotective effect against veratridine-induced toxicity in Sprague-Dawley rat pure cortical neurons assessed as XTT release at 1 uM co-treated with veratridine. The class given is functional, Cortical neurone. Put shortly:
(§2)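 E16 Sprague–Dawley rat cortical cultures, either mixed (Neurobasal with 5% FBS) or pure neuronal (Neurobasal with B27), used at 12 days in vitro. Compound at 1 or 10 µM was added 20 min before veratridine (60 µM). Viability was read 24 h later by LDH release in mixed cultures and XTT in pure cultures, normalized to veratridine. Three experiments, eight replicates each.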

A short description of assay [4]: Neuroprotective effect against NMDA-induced toxicity in Sprague-Dawley rat mixed cortical neurons assessed as LDH release at 1 uM co-treated with NMDA. It counts as functional, Cortical neurone. In outline:
as §1

Assay [5] in a line: Neuroprotective effect against NMDA-induced toxicity in Sprague-Dawley rat mixed cortical neurons assessed as LDH release at 1 uM pretreated before NMDA treatment. The class given is functional, Cortical neurone. In outline:
as §1

Assay [6] in a line: Neuroprotective effect against veratridine-induced toxicity in Sprague-Dawley rat pure cortical neurons assessed as XTT release at 10 uM co-treated with veratridine. The class given is functional, Cortical neurone. Put shortly:
as §2
In general terms: Tetrazolium assays rely on reduction of a dye to a coloured formazan, in cell work by metabolically active cells.

Assay [7] in a line: Neuroprotective effect against veratridine-induced toxicity in Sprague-Dawley mixed rat cortical neurons assessed as LDH release at 10 uM co-treated with veratridine.
A short description of assay [8]: Neuroprotective effect against NMDA-induced toxicity in Sprague-Dawley rat mixed cortical neurons assessed as LDH release at 10 uM pre-treated before NMDA treatment. The class given is functional, Cortical neurone. Put shortly:
as §1

Assay [9] in a line: Neuroprotective effect against veratridine-induced toxicity in Sprague-Dawley rat mixed cortical neurons assessed as XTT release at 10 uM pre-treated before veratridine treatment. The class given is functional, Cortical neurone.
Assay [10] is described as follows: Neuroprotective effect against veratridine-induced toxicity in Sprague-Dawley mixed rat cortical neurons assessed as LDH release at 1 uM co-treated with veratridine.
In another assay the test system is Cortical neurone. Nature of the assay: Neuroprotective effect against NMDA-induced toxicity in Sprague-Dawley rat mixed cortical neurons assessed as LDH release at 0.1 uM co-treated with NMDA. The class given is functional. In outline:
as §1

These results are taken from ChEMBL document CHEMBL1143985, “Aryl azoles with neuroprotective activity--parallel synthesis and attempts at target identification” (2008).

Active and inactive are the calls of the source. The calls are words filed in the database; no cut-off is given here.

As usually defined, the inhibition is the share of the control response that was lost under treatment. A lower inhibition goes with a response near the control.

As for `Cn1nc(-c2ccc(Cl)cc2)cc1-c1ccccc1`, in assay [1], the inhibition was 13%. In addition, in assay [2], the Activity amounted to 87.3%.
With `O=[N+]([O-])c1ccc(-c2cc(-c3ccccc3)n[nH]2)cc1`, the inhibition in [1] was found to be 14%. Besides, the Activity in assay [2] is 89%.
Take `Cn1nc(-c2ccccc2)cc1-c1cccc([N+](=O)[O-])c1`: in [1], the inhibition came to 4%. Also, the Activity in assay [2] worked out at 85.5%.
With `Cn1nc(-c2ccc([N+](=O)[O-])cc2)cc1-c1ccccc1`, in assay [1], the inhibition worked out at 8%. In addition, the Activity in [2] came to 86.3%.
In the case of `COc1ccccc1-c1cnn(-c2ccccc2)c1`, the result in assay [1] was inactive. The Activity in [2] is 80.3%.
In turn, `COc1cccc(C2CC(c3ccccc3)=NN2C(C)=O)c1` (stereo unspecified) showed an inhibition in assay [1] of 16%. In addition, the Activity in assay [2] stood at 81%.
As to `COc1ccc(-c2cc(-c3ccccc3)n[nH]2)cc1`, the Activity in [3] came to 70.4%; in [4], 81.7%; in assay [5], 91.1%; in assay [6], 64.9%; in assay [7], 49.2%; in [8], 95%. The Activity in assay [9] is recorded as 50%; in assay [10], 80.9%; in [2], 67.2%. Further, the inhibition in assay [1] is 30%.
Compound `CC(=O)N1N=C(c2ccc([N+](=O)[O-])cc2)CC1c1ccccc1` (stereo unspecified) returned an inhibition in [1] of 17%. Also, in assay [2], the Activity worked out at 85.5%.
Turning to `Cn1nc(-c2ccc(C(=O)O)cc2)cc1-c1ccc(C(C)(C)C)cc1`, the outcome in assay [1] was inactive. Further, the Activity in [2] is listed as 61.1%.
As to `COc1cccc(-c2cc(-c3ccccc3)nn2C)c1`, the inhibition in [1] was 12%. For the same compound, in assay [2], the Activity was 78.3%.
With `Cn1nc(-c2ccccc2)cc1-c1ccc2[nH]ccc2c1`, the Activity in assay [3] is reported as 82.7%; in assay [4] it was 80.3%; in [5] it was 90.2%; in [6], 56.8%; in assay [7], 63.2%; in assay [8], 86%. The Activity worked out at 40% in assay [9], 87.9% in assay [10] and 67.1% in [2]. The outcome with Cortical neurone was inactive. For the same compound, in assay [1], the inhibition came to 41%.
`CC(=O)N1N=C(c2ccccc2)CC1c1cccc(Cl)c1` (stereo unspecified) yielded an inhibition in assay [1] of 27%. Further, the Activity in assay [2] is listed as 86.4%.
The matching figures for `COc1cccc(-c2cc(-c3ccccc3)n[nH]2)c1`: 27% and 76%.
`COc1ccc(-c2cc(-c3ccccc3)n(C)n2)cc1` gave an inhibition in assay [1] of 8%. Moreover, the Activity in assay [2] was determined as 70.4%.
Turning to `Cn1nc(-c2ccccc2)cc1-c1c[nH]c2ccccc12`, the inhibition in [1] was 14%. For the same compound, the Activity in assay [2] amounted to 76.7%.
With `Cn1nc(-c2ccccc2)cc1-c1cccc(Cl)c1`, in assay [1], the inhibition was 15%. In addition, in assay [2], the Activity was 65.6%.
`Clc1cccc(-c2cc(-c3ccccc3)n[nH]2)c1` returned an inhibition in assay [1] of 21%. The Activity in assay [2] was 96.4%.
Turning to `COc1ccc(C(=O)O[C@H]2CC[C@@]3(C)[C@@H]4CC[C@H]5[C@]6(O)C[C@H](O)[C@@]7(O)[C@@H](CN8C[C@@H](C)CC[C@H]8[C@@]7(C)O)[C@]6(O)C[C@@]53O[C@]24O)cc1OC`, in [1], the inhibition is 100%.
Regarding `Clc1ccc(-c2cc(-c3ccccc3)n[nH]2)cc1`, the Activity stood at 75% in assay [3]; 56.5% in [6]; 24.2% in assay [7]; 70% in assay [9]; 74.1% in assay [10]; 66.1% in assay [2]. Besides, the inhibition in assay [1] amounted to 16%.
As for `O=[N+]([O-])c1cccc(-c2cc(-c3ccccc3)n[nH]2)c1`, the Activity was 80.9% in [3]; 51.2% in assay [6]; 26.6% in [7]; 70% in assay [9]; 77.6% in assay [10]; 75.6% in [2]. In assay [1], this compound had an inhibition of 15%.
